Reference: ChEMBL document CHEMBL1138372, “Design, synthesis, and biological evaluation of new (2E,6E)-10-(dimethylamino)-3,7-dimethyl-2,6-decadien-1-ol ethers as inhibitors of human and Trypanosoma cruzi oxidosqualene cyclase” (Bioorg Med Chem Lett, 2007)
Active and inactive are the calls of the source. No cut-off for these calls is given here.

Key:
Lanosterol synthase ERG7 = molecular target: T1, Lanosterol synthase ERG7 (Saccharomyces cerevisiae S288c, UniProt P38604); assay: Inhibition of Saccharomyces cerevisiae oxidosqualene cyclase
T1 sequence (P38604 whole entry): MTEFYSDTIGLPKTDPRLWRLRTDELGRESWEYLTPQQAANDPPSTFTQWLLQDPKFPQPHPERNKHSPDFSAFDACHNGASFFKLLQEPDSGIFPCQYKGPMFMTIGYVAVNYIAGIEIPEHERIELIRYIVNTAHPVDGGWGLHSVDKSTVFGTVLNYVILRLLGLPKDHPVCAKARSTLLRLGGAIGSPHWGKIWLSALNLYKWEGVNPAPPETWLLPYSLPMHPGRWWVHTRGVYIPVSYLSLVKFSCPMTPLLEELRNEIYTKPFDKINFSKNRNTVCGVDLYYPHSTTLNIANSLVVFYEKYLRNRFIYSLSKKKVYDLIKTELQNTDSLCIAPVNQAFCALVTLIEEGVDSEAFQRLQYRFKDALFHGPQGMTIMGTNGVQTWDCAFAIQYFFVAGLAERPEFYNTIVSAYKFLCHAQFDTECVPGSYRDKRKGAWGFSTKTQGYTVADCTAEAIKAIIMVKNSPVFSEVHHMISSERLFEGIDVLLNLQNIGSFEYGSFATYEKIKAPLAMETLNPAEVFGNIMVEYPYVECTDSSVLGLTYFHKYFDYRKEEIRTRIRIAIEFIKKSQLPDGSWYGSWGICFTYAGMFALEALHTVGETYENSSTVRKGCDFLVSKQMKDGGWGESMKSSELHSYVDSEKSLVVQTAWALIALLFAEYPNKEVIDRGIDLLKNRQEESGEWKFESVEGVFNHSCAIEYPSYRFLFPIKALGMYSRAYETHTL

Lanosterol synthase [1] = molecular target: T2, Lanosterol synthase (Pneumocystis carinii, UniProt Q96WJ0); assay: Inhibition of Pneumocystis carinii oxidosqualene cyclase
T2 sequence (Q96WJ0 whole entry): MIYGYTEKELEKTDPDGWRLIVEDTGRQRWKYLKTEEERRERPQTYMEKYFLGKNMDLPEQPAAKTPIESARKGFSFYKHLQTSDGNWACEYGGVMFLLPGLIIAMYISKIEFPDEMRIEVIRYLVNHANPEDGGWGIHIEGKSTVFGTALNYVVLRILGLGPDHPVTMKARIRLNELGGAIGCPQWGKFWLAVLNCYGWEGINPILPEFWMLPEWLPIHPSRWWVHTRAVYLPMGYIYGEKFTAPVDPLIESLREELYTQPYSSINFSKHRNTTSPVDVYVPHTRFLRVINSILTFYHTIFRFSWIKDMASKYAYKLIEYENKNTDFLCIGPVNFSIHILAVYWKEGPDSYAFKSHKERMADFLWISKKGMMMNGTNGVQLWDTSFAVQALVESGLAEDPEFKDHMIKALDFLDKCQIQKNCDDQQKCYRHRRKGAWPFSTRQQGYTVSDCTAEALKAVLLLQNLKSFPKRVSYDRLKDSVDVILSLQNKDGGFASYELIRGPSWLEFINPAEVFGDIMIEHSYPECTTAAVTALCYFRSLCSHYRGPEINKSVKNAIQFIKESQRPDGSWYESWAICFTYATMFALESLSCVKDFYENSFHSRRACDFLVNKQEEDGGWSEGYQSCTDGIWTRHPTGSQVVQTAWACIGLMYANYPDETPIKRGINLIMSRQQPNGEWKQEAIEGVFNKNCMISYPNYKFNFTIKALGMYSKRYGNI

NIH3T3 [2] = assay: Inhibition of sterol biosynthesis in Swiss Albino mouse 3T3 cells assessed as incorporation of [2-14C]acetate in lanosterol at 1 uM; format: functional; parameters: scale not given: the % may be the effect or the level left
In short: (§1)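 3T3 fibroblasts (7×10^4 cells) were grown 24 h in DMEM with 10% lipid-depleted serum, then preincubated 3 h with inhibitor. [2-14C]acetate (1 uCi/well) was added for a further 3 h. Cells were lysed in 0.1 N NaOH and saponified in methanolic KOH (1 h, 80 °C). Nonsaponifiable lipids were extracted and separated by TLC against sterol standards. Label is given as % of total radioactivity in sterols, mean ± SD of two experiments in duplicate.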

NIH3T3 [3] = assay: Inhibition of sterol biosynthesis in Swiss Albino mouse 3T3 cells assessed as incorporation of [2-14C]acetate in 2,3-oxidosqualene at 1 uM; format: functional; parameters: scale not given: the % may be the effect or the level left; in short: as §1
NIH3T3 [4] = assay: Inhibition of sterol biosynthesis in Swiss Albino mouse 3T3 cells assessed as incorporation of [2-14C]acetate in cholesterol at 1 uM; format: functional; parameters: scale not given: the % may be the effect or the level left; in short: as §1
Lanosterol synthase [5] = molecular target: T3, Lanosterol synthase (Homo sapiens, UniProt P48449); assay: Inhibition of human oxidosqualene cyclase expressed in Pichia pastoris cells
T3 sequence (P48449 whole entry): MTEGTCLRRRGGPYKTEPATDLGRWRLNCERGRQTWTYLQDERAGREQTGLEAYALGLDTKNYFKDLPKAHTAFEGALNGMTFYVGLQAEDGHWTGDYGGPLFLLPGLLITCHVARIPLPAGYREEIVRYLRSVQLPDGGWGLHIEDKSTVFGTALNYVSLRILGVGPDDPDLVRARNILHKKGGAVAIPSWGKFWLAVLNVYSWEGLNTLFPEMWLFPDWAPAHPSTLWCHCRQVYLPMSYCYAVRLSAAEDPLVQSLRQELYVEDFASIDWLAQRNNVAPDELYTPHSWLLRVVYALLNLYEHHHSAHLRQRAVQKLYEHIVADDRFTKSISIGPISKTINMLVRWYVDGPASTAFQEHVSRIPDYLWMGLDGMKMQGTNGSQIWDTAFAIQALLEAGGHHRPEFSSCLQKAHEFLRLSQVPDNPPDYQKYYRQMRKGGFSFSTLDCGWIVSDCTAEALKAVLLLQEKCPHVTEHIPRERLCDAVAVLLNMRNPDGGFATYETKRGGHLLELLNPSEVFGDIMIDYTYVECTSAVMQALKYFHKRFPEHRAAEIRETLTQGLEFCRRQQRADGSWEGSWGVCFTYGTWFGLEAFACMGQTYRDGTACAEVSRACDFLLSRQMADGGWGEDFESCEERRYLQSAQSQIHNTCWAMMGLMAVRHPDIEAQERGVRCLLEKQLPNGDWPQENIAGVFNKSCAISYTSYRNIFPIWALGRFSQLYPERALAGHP

[6] = Inhibition of Trypanosoma cruzi oxidosqualene cyclase
NIH3T3 [7] = assay: Inhibition of sterol biosynthesis in Swiss Albino mouse 3T3 cells assessed as incorporation of [2-14C]acetate in squalene at 1 uM; format: functional; parameters: scale not given: the % may be the effect or the level left; in short: as §1
NIH3T3 [8] = assay: Inhibition of sterol biosynthesis in Swiss Albino mouse 3T3 cells assessed as incorporation of [2-14C]acetate in […]-dioxidosqualene at 1 uM; format: functional; parameters: scale not given: the % may be the effect or the level left; in short: as §1
[9] = molecular target: T4, Lanosterol synthase (Homo sapiens) (UniProt P48449); assay: Inhibition of human oxidosqualene cyclase expressed in Pichia pastoris cells at 10 uM
T4 sequence (whole entry): T3 sequence (P48449 whole entry)

Trypanosoma cruzi = assay: Inhibition of Trypanosoma cruzi oxidosqualene cyclase at 10 uM
[10] = molecular target: T5, Lanosterol synthase ERG7 (Saccharomyces cerevisiae S288c) (UniProt P38604); assay: Inhibition of Saccharomyces cerevisiae oxidosqualene cyclase at 10 uM
T5 sequence (whole entry): T1 sequence (P38604 whole entry)

NIH3T3 [11] = assay: Inhibition of sterol biosynthesis in Swiss Albino mouse 3T3 cells assessed as decrease in incorporation of [2-14C]acetate in cholesterol at 50 uM; format: functional; parameters: scale not given: the % may be the effect or the level left; in short: as §1
[12] = molecular target: T6, Lanosterol synthase (Pneumocystis carinii) (UniProt Q96WJ0); assay: Inhibition of Pneumocystis carinii oxidosqualene cyclase at 10 uM
T6 sequence (whole entry): T2 sequence (Q96WJ0 whole entry)

IC50 (Lanosterol synthase ERG7) | IC50 (Lanosterol synthase [1]) | IC50 (Lanosterol synthase [5]) | IC50 [6] | inhibition [9] | inhibition (Trypanosoma cruzi) | Activity [10] | inhibition [12] | inhibition [10] | Structure (SMILES) | Activity (NIH3T3 [2]) | Activity (NIH3T3 [3]) | Activity (NIH3T3 [4]) | Activity (NIH3T3 [7]) | Activity (NIH3T3 [8]) | Activity (NIH3T3 [11])
450 nM | 330 nM | 1100 nM | 470 nM | – | – | – | – | – | C/C(=C\COCCCc1ccccc1)CC/C=C(\C)CCCN(C)C | 5.5% | 27.9% | 31.3% | 5.5% | 30.4% | –
– | – | – | – | < 20% | < 20% | – | < 20% | – | C/C(=C\COCCCc1ccccc1)CC/C=C(\C)CCC(=O)N(C)C | 3.2% | 4.6% | 84.6% | 4.8% | 2.8% | >50%
– | 1700 nM | 4500 nM | 7400 nM | – | – | – | – | < 20% | C/C(=C\COCCCc1ccc(-c2ccccc2)cc1)CC/C=C(\C)CCCN(C)C | 6.4% | 17.5% | 53.2% | 4.9% | 18% | –

The next lines start with the compound.

Structure (SMILES) | IC50 (Lanosterol synthase ERG7) | IC50 (Lanosterol synthase [1]) | IC50 (Lanosterol synthase [5]) | IC50 [6] | inhibition [9] | inhibition (Trypanosoma cruzi) | Activity [10] | inhibition [12] | inhibition [10] | Activity (NIH3T3 [2]) | Activity (NIH3T3 [3]) | Activity (NIH3T3 [4]) | Activity (NIH3T3 [7]) | Activity (NIH3T3 [8]) | Activity (NIH3T3 [11])
C/C(=C\COCCCc1cccc2ccccc12)CC/C=C(\C)CCCN(C)C | – | 10000 nM | – | – | < 20% | < 20% | inactive | – | – | 5% | 12.5% | 72.7% | 6.6% | 3.2% | 30%
CCCCCCOC/C=C(\C)CC/C=C(\C)CCCN(C)C | 1780 nM | 360 nM | 850 nM | 2700 nM | – | – | – | – | – | 7.9% | 29.6% | 35.5% | 4.6% | 22.3% | –
C/C(=C\CO)CC/C=C(\C)CCCN(C)C | – | – | – | – | < 20% | < 20% | inactive | < 20% | – | 2.5% | 3.9% | 88.2% | 4.1% | 1.3% | 30%
